# Measurements from different studies.
# Lines come from different studies, so protocols differ.
# Target: Death-associated protein kinase 1 (DAPK1, Homo sapiens, UniProt P53355)
Compound,effect on,technique,concentration,remaining binding [%]
C[C@H]1CCN(c2nccc(-c3cnn4ncccc34)n2)C1,binding,,1 µM,71
FC(F)(F)c1ccc2c(c1)nc(-c1cccnc1)n2C1CC1,cell-free assay,competition with immobilised ligand,1 µM,100
c1cnn2ncc(-c3ccnc(N4CCC45COC5)n3)c2c1,binding,,1 µM,79
FC(F)(F)Oc1cccc(-c2cnc3ccc(-c4ccncc4)nn23)c1,cell-free assay,competition with immobilised ligand,5 µM,89
O=C1CCc2cc(Nc3cc(OC4CCOCC4)c([N+](=O)[O-])cc3Cl)ccc2N1,cell-free assay,competition with immobilised ligand,1 µM,90
CN(C)c1nccc(-c2cnc3ncccn23)n1,binding,,1 µM,92
c1ccc(N2CCN(Cc3nc4ccccc4[nH]3)CC2)nc1,binding,competition with immobilised ligand,1 µM,100
CN(CCCC(F)(F)F)c1nccc(-c2cnn3ncccc23)n1,binding,,1 µM,100
Nc1ncc2c(n1)-c1c([nH]c3ccc(C#CC4CC4)cc13)CCCC2,binding,competition with immobilised ligand,1 µM,87
O=C(NCCCN1CCOCC1)c1ccc(Nc2ncc(Cl)c(-c3ccc(Cl)s3)n2)cc1,binding,competition with immobilised ligand,1 µM,22
CNCc1ccccc1-c1csc([C@H](C)Nc2nc(C)nc3cc(OC)c(OC)cc23)c1,cell-free assay,competition with immobilised ligand,1 µM,100
C[C@@H](c1ccc(-n2cnc3c(N)ncnc32)cc1)N1CCc2nn(C)c(Cc3ccccc3)c2C1=O,binding,competition with immobilised ligand,0.1 µM,95
C[C@H](c1ccc(F)cc1)N(Cc1cccc(C(=O)O)c1)C(=O)c1cnc2ccccc2c1,cell-free assay,competition with immobilised ligand,1 µM,97
CN(C)c1nccc(-c2cnn3ncccc23)n1,binding,,1 µM,100
O=C(c1ccc(Nc2ncc(Cl)c(-c3cc4ccccc4s3)n2)cc1)N1CCC(N2CCCC2)CC1,binding,competition with immobilised ligand,1 µM,20
COc1cnc(Nc2cccc(S(N)(=O)=O)c2)nc1N1CCN(c2ccccc2)C(=O)C1,binding,competition with immobilised ligand,1 µM,95
CN(C)c1ncc(F)c(-c2cnn3ncccc23)n1,binding,,1 µM,100
Cn1nc(C(=O)NCc2ccc(C(=O)O)cc2)cc1-c1ccc2[nH]ccc2c1,cell-free assay,competition with immobilised ligand,0.1 µM,97
O=C(Nc1c[nH]nc1C(=O)NC1CCNCC1)c1cc(F)cc(F)c1,binding,competition with immobilised ligand,1 µM,100
O=C(c1ccc(Nc2ncc(Cl)c(-c3ccc(Cl)s3)n2)cc1)N1CCC(N2CCCC2)CC1,binding,competition with immobilised ligand,1 µM,17
COc1ncc2cc3ccccc3nc2c1C#N,cell-free assay,competition with immobilised ligand,5 µM,95
